Assay [1] has as its system Plasmodium falciparum. Description: Antimalarial activity against Plasmodium falciparum 3D7 assessed as lipid peroxidation after 48 hrs by spectrophotometry relative to untreated control. In kind it is functional. Put shortly: (§1)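 Parasite cultures treated with a sub-lethal concentration of compound. Intracellular ROS measured with the fluorescent probe 2',7'-dichlorofluorescein diacetate. Lipid peroxidation measured by a previously described method. Each index expressed as fold change ± SD versus untreated culture.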

The subject of assay [2] is Plasmodium falciparum. Briefly: Antimalarial activity against ring-stage Plasmodium falciparum 3D7 assessed as schizonticidal activity after 42 hrs. As to conditions: 3D7, 42 h. It is filed as functional, organism-based. Put shortly: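 Ring-stage P. falciparum 3D7-parasitised cells exposed to compound for 42 h. Blood smears scored for maturation of rings into trophozoites and schizonts. IC50 derived from schizont inhibition by regression analysis.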

For assay [3], the system named is Plasmodium falciparum. Briefly: Antimalarial activity against Plasmodium falciparum 3D7 assessed as intracellular ROS generation relative to untreated control. It is filed as functional. Put shortly: as §1
The test system of assay [4] is Plasmodium falciparum. Briefly: Parasitocidal activity against ring-stage Plasmodium falciparum 3D7 assessed as minimum killing concentration incubated for 42 hrs followed by compound washout measured 72 hrs post infection in hematocrit. It is filed as functional. Put shortly: (§2)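 After drug exposure, compound removed and cultures washed 3 times with Albumax II-free RPMI-1640. Cultures then incubated a further 72 h in complete medium with fresh hematocrit. RBCs containing viable parasite counted on thin smear to class inhibition as parasitostatic or parasitocidal.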

Assay [5] has as its system Plasmodium falciparum. Description: Parasitostatic activity against ring-stage Plasmodium falciparum 3D7 assessed as minimum killing concentration incubated for 42 hrs followed by compound washout measured 72 hrs post infection in hematocrit. It is filed as functional, organism-based. Put shortly:
as §2

pIC50: −log10 of the molar value. The source made the active and inactive calls. The rule behind the calls is not given here.

In the case of `O=C(Nc1ccc(O)cc1)c1c(N2CCCCC2)cc(-c2ccccc2)oc1=O`, the “fold change (FC)” value stood at 9.03 with Plasmodium falciparum [1] and 1.2 with Plasmodium falciparum [3]. Also, the pIC50 in the assay with Plasmodium falciparum [2] was 6.12. Further, in the assay with Plasmodium falciparum [4], the Activity turned out to be 1.99 µM.
Regarding `Cc1ccc(NC(=O)c2c(N3CCCCC3)cc(-c3ccccc3)oc2=O)cc1`, the “fold change (FC)” value in the assay on Plasmodium falciparum [1] amounted to 11.03; in the assay with Plasmodium falciparum [3], 1.66. Also, in the assay on Plasmodium falciparum [2], the pIC50 is 6.07. Moreover, the Activity in the assay with Plasmodium falciparum [4] came out at 1 µM.
In the case of `O=C(Nc1ccc(F)cc1)c1c(O)cc(-c2ccccc2)oc1=O`, the pIC50 in the assay on Plasmodium falciparum [2] was 6.05. Further, the Activity in the assay on Plasmodium falciparum [4] was 2.39 µM.
With `Cc1ccc(NC(=O)c2c(O)cc(-c3ccccc3)oc2=O)cc1`, the pIC50 with Plasmodium falciparum [2] is 5.85. For the same compound, in the assay on Plasmodium falciparum [4], the Activity is 38.9 µM.
In the case of `O=C(Nc1ccc(Br)cc1)c1c(N2CCCCC2)cc(-c2ccccc2)oc1=O`, the “fold change (FC)” value with Plasmodium falciparum [1] was 4.49; in the assay on Plasmodium falciparum [3], 1.87. Besides, the negative logarithm of the IC50 (pIC50) with Plasmodium falciparum [2] was 6.47. Moreover, the Activity in the assay on Plasmodium falciparum [4] is 0.21 µM.
Consider `O=C(Nc1ccc(Br)cc1)c1c(O)cc(-c2ccccc2)oc1=O`, for which the pIC50 in the assay with Plasmodium falciparum [2] is 6.12. The Activity with Plasmodium falciparum [4] amounted to 3.9 µM.
For the compound `COc1ccc(-c2cc(N3CCN(C)CC3)c(C(=O)Nc3ccc(O)cc3)c(=O)o2)cc1`, the “fold change (FC)” value in the assay on Plasmodium falciparum [1] amounted to 4.88; in the assay with Plasmodium falciparum [3] it was 1.99. Further, the pIC50 with Plasmodium falciparum [2] is 5.80. For the same compound, the result with Plasmodium falciparum [5] was inactive.

The values are drawn from ChEMBL document CHEMBL3085730, “Skeletal hybridization and PfRIO-2 kinase modeling for synthesis of α-pyrone analogs as anti-malarial agent” (Eur J Med Chem, 2013).
